Data set [1] deals with Mus musculus. The data set can be described thus: Effect on spermatogenesis in CD-1 mouse assessed as abnormality in spermatid translocation at 5 mg/kg/day, po for 7 days measured after 4 weeks post-cessation of drug treatment by hematoxylin counter-staining based analysis. Conditions: time 5.0 weeks. It counts as functional, organism-based.
The test system of data set [2] is Mus musculus. The data set can be described thus: Effect on spermatogenesis in CD-1 mouse assessed as reduction in sperm count administered as Carbitol formulation at 10 mg/kg/day, po for 28 days consecutively measured on day 1 post-cessation of drug treatment by hemocytometry relative to control. It counts as functional. Conditions: time 29 day. Set-up: scale not given: the % may be the effect or the level left.

Data set [3] concerns Mus musculus. The data set can be described thus: Effect on spermatogenesis in CD-1 mouse assessed as sperm count at 5 mg/kg/day, po for 7 days measured after 4 weeks post-cessation of drug treatment by hemocytometry. It is filed as functional. Conditions: time 5 weeks.
In data set [4] the target is T1, Retinoic acid receptor gamma (Homo sapiens, UniProt P13631).
T1 sequence (P13631 whole entry): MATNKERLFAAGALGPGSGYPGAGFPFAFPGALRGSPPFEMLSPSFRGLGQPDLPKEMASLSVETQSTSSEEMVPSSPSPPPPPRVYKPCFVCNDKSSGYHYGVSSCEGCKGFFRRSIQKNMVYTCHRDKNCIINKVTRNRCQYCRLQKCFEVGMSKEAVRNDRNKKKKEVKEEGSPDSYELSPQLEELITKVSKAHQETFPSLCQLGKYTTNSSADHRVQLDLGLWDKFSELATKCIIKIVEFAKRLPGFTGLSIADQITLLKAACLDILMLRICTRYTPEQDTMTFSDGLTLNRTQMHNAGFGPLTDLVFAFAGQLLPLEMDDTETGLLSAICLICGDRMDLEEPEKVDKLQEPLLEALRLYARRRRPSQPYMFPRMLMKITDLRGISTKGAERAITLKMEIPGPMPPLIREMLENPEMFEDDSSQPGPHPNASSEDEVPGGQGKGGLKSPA
The data set can be described thus: Antagonist activity at recombinant human RAR-gamma expressed in mammalian cells in presence of ATRA by luciferase reporter gene based transactivation assay. It counts as cell-based. The essentials: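 Compounds 8-point dose response in triplicate, DMSO final 0.4%; overnight at 37 °C, 5% CO2; luminescence after 30 min detection reagent. IC50 by four-parameter logistic fit; agonist-free wells set background.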

Data set [5] is described as follows: Solubility of compound in PBS at pH 7.4. It is filed as physicochemical. Conditions: buffer. The essentials: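 Solubility measured in PBS, pH 7.4.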
Data set [6] has as its system Mus musculus. The experiment in a line: Effect on spermatogenesis in CD-1 mouse assessed as abnormal epididymal sperm morphology at 5 mg/kg/day, po for 7 days measured after 4 weeks post-cessation of drug treatment by hematoxylin counter-staining based analysis. It counts as functional, organism-based. Conditions: time 5.0 weeks.
The subject of data set [7] is Mus musculus. The experiment in a line: Effect on spermatogenesis in CD-1 mouse assessed as sperm count at 5 mg/kg/day, po for 7 days measured on day 1 post-cessation of drug treatment by hemocytometry (reference value: 55.50 +/- 8.18 x 10^6No_unit). It counts as functional. The conditions noted are these: time 8 day.
Data set [8] is described as follows: Metabolic stability in CD-1 mouse liver microsomes assessed as compound remaining in presence of NADPH measured for 60 mins at 10^-6 M. It is filed as ADME, Microsome. Conditions: dose 1 10^-6M, read-out: Stability.
The test system of data set [9] is Mus musculus. The data set can be described thus: Effect on spermatogenesis in CD-1 mouse assessed as abnormality in spermatid release at 5 mg/kg/day, po for 7 days measured after 4 weeks post-cessation of drug treatment by hematoxylin counter-staining based analysis. It counts as functional, organism-based. Conditions: time 5.0 weeks.
In data set [10] the test system is Mus musculus. The experiment in a line: Effect on spermatogenesis in CD-1 mouse assessed as abnormality in spermatid translocation at 10 mg/kg/day, po for 2 weeks measured measured after 4 weeks post-cessation of drug treatment by hematoxylin counter-staining based analysis. It counts as functional, organism-based. The conditions noted are these: time 6.0 weeks. The method in brief: (§1)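 CD1 males given 10 mg/kg/day orally for 2 weeks dissolved in 20% aqueous Kollisolv (n = 10 per time point); vehicle-only controls n = 5. Testes collected one day or 4 weeks after cessation, fixed in 4% paraformaldehyde or Bouin's, paraffin-embedded, PAS-stained with hematoxylin counterstain and tubules staged by bright-field microscopy.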

Data set [11] is described as follows: Drug uptake in CD-1 mouse plasma at 10 mg/kg, po measured for 30 mins by LC-MS/MS analysis. It counts as ADME, organism-based. Conditions: in vivo, 0.5 h. The essentials:
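Male CD-1 mice, 6-8 weeks, single oral dose 10 mg/kg in 80% Carbitol/20% saline (1.75 mg/ml). Sets of 3 mice bled and euthanized at 5, 15, 30 min to 24 h; plasma frozen ≤ −20 °C, acetonitrile-precipitated with internal standard, analysed by isocratic LC-MS/MS against calibration standards. Mean ± S.D. of 3 animals.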

The target in data set [12] is T2, Retinoic acid receptor beta (Homo sapiens, UniProt P10826).
T2 sequence (P10826 whole entry): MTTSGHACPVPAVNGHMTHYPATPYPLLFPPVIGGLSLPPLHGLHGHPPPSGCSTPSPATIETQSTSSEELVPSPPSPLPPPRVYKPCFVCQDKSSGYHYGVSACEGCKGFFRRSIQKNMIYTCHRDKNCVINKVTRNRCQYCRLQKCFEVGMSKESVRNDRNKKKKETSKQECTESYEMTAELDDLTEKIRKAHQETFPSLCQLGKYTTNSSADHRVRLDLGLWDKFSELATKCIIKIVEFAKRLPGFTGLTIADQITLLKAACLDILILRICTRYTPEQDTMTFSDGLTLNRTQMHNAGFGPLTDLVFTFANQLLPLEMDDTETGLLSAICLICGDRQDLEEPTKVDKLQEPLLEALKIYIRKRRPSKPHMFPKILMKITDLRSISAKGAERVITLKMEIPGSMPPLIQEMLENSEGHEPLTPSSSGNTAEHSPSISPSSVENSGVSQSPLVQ
The experiment in a line: Agonist activity at recombinant human RAR-beta expressed in mammalian cells by luciferase reporter gene based transactivation assay. It counts as cell-based. The method in brief: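 Human RAR-subtype luciferase reporter cells (RARE-driven). Compounds in DMSO (final 0.4%) tested as 8-point dose response in triplicate. Incubated overnight at 37 °C in 5% CO2, then detection reagent 30 min at r.t. and luminescence measured. EC50 by four-parameter logistic fit, mean ± SEM from geometric mean of log EC50 across independent experiments.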

A short description of data set [13]: Partition coefficient, logD of compound in 1-octanol/PBS at pH 7.4. It is filed as physicochemical. Conditions: octanol/water. The method in brief:
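Distribution between 1-octanol and PBS at pH 7.4; log D reported.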

The subject of data set [14] is Mus musculus. The data set can be described thus: Effect on spermatogenesis in CD-1 mouse assessed as abnormality in spermatid release at 10 mg/kg/day, po for 2 weeks measured measured after 4 weeks post-cessation of drug treatment by hematoxylin counter-staining based analysis. It is filed as functional, organism-based. The conditions noted are these: time 6.0 weeks. The method in brief: as §1

Data set [15] deals with Mus musculus. The experiment in a line: Effect on spermatogenesis in CD-1 mouse assessed as abnormal stage IX tubules at 10 mg/kg/day, po for 2 weeks measured measured after 4 weeks post-cessation of drug treatment by hematoxylin counter-staining based analysis. Conditions: time 6.0 weeks. It counts as functional, organism-based. The method in brief: as §1
The target of data set [16] is T2, Retinoic acid receptor beta. The experiment in a line: Antagonist activity at recombinant human RAR-beta expressed in mammalian cells in presence of ATRA by luciferase reporter gene based transactivation assay. It counts as cell-based.

pEC50, pIC50: −log10 of the molar value. Converted amounts (≈) assume the structure as drawn. The source made the active and inactive calls. The rule behind the calls is not given here. Some results are limits rather than exact numbers.

With `Cc1ccc(C2=CC(C)(C)Oc3ccc(C(=O)Nc4ccc(C(=O)O)cc4)cc32)cc1`, the result in the data set with Mus musculus [1], with Mus musculus [6], in the data set with Mus musculus [9], in the data set on Mus musculus [10], with Mus musculus [14] and in the data set on Mus musculus [15] was inactive. Also, the Activity with Mus musculus [2] was approximately 73%; in the data set on Mus musculus [3] it was 54.9 10^6No_unit; with Mus musculus [7], 24.5 10^6No_unit. The pIC50 in data set [4] is 6.51; in data set [16], less than 5.48. In [5], this molecule yielded a solubility of 4.2 µM (≈ 1.74 µg/mL). Further, the remaining at 1 h, 1 µM in data set [8] came to 100%. Further, the Drug uptake entry in data set [11] is reported as “Active”. Besides, in [12], the pEC50 is 7.12. In addition, the logD in data set [13] is 3.35.

The record behind these values is ChEMBL document CHEMBL5634116, “Strategies for developing retinoic acid receptor alpha-selective antagonists as novel agents for male contraception” (Eur J Med Chem, 2023).
